Results on five compounds are retold here after ChEMBL document CHEMBL1147539, “Synthesis and biological evaluation of novel, selective, nonsteroidal glucocorticoid receptor antagonists” (Bioorg Med Chem Lett, 2004).

For one experiment, the target named is T1, Glucocorticoid receptor (Homo sapiens, UniProt P04150).
T1 sequence (P04150 whole entry): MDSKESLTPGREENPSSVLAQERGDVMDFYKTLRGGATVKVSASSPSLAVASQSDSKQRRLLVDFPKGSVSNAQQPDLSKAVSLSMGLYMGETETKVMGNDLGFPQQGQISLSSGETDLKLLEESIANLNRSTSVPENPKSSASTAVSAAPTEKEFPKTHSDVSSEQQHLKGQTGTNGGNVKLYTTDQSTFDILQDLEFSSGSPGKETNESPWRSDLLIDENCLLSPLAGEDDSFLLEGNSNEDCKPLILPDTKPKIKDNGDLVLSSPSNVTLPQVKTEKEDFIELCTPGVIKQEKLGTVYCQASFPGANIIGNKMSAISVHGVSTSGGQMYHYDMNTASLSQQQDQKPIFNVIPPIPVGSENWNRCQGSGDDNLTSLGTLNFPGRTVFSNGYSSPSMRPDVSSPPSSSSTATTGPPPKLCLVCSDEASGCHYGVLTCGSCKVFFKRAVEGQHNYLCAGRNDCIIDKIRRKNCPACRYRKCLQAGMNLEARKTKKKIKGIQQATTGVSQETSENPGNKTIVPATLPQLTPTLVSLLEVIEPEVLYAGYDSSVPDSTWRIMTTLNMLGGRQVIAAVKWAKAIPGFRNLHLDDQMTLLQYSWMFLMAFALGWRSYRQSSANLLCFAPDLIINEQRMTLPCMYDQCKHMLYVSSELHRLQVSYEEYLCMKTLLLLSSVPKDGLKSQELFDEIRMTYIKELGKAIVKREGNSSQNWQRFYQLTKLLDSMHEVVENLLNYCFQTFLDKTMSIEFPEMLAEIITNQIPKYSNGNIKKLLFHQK
The experiment in a line: Effect on human Glucocorticoid receptor (GR) in a whole cell assay to measure functional cellular GR-antagonism (GRAF).

The next experiment deals with T2, Androgen receptor (Homo sapiens, UniProt P10275).
T2 sequence (P10275 whole entry): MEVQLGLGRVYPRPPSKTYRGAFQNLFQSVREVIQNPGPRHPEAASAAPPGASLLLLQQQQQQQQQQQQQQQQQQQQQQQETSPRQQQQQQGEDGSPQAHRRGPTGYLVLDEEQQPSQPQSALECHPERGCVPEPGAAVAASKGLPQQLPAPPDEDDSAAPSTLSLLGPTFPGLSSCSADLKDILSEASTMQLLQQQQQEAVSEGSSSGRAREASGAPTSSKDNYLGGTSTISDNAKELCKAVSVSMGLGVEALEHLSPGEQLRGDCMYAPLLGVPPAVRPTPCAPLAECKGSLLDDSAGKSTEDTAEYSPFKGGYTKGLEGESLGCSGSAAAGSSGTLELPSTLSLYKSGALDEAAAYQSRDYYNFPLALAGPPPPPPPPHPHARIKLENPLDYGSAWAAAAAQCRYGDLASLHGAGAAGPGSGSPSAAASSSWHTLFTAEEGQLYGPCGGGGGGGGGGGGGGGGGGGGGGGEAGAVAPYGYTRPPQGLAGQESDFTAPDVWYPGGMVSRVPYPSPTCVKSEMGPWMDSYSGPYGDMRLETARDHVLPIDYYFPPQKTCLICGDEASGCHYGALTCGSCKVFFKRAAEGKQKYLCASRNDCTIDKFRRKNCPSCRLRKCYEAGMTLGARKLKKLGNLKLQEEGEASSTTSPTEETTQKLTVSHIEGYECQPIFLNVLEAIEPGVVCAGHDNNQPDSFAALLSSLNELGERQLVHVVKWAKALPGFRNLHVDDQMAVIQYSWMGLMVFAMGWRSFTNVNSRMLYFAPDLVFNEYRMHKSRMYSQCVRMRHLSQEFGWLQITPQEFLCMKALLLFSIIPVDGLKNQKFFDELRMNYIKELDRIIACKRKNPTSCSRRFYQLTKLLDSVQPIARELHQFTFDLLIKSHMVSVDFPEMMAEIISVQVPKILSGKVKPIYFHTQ
The experiment in a line: Displacement of [3H]mibolerone from human Androgen receptor.

The target of another experiment is T3, Estrogen receptor (Homo sapiens, UniProt P03372).
T3 sequence (P03372 whole entry): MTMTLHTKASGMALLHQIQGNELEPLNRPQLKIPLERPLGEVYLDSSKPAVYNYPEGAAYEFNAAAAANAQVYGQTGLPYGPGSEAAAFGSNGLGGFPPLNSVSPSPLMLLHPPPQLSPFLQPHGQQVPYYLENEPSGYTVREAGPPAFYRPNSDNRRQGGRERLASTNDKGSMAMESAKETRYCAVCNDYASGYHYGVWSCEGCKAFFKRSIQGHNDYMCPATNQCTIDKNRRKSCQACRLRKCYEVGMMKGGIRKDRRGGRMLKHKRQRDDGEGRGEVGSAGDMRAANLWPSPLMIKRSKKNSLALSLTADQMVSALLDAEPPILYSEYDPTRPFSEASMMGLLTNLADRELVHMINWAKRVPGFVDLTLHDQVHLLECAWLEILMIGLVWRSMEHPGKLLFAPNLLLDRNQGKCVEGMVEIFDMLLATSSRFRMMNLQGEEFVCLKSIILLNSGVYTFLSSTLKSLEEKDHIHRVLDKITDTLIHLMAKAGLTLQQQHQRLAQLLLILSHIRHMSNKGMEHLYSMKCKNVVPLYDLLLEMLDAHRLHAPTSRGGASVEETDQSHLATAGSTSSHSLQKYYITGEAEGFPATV
The experiment in a line: Displacement of [3H]estradiol from human estrogen receptor alpha. The essentials:
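Human steroid receptor (PR, MR, AR, ERα) binding measured by radioligand displacement, with IC50s determined in duplicate. Values without a range come from a single experiment, and values with a range are geometric means of repeat experiments.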
On the technique in general: Displacement assays read how much labelled ligand stays bound in the presence of the test substance.

Take `COc1cccc2c1-c1ccc(NS(C)(=O)=O)cc1C(c1cccs1)O2` (stereo not drawn): the values for the IC50 on Glucocorticoid receptor, at Androgen receptor and at Estrogen receptor were 0.066 µM, above 10 µM and above 10 µM, respectively.

For `COc1cccc2c1-c1ccc(NS(C)(=O)=O)cc1C(c1cccc(F)c1)O2` (stereo not drawn), the results for the IC50 against Glucocorticoid receptor, at Androgen receptor and at Estrogen receptor were 0.076 µM, above 10 µM and above 10 µM, respectively.

Turning to `COc1cccc2c1-c1ccc(NS(C)(=O)=O)cc1C(c1ccc(F)cc1)O2` (stereo not drawn), the IC50 (in general, the concentration at which inhibition is half-maximal) at Androgen receptor is above 10 µM; at Estrogen receptor, above 1 µM.

With `COc1cccc2c1-c1ccc(NS(C)(=O)=O)cc1C(c1ccc(C)cc1)O2` (stereo not drawn), the IC50 on Androgen receptor and on Estrogen receptor was above 10 µM in each case.

In the case of `CCOc1cccc2c1-c1ccc(NS(C)(=O)=O)cc1C(c1ccccc1)O2` (stereo not drawn), the half-inhibitory concentration (IC50) at Glucocorticoid receptor was 0.308 µM; at Androgen receptor, above 10 µM; on Estrogen receptor, above 10 µM.
